ANO1 activ – TMEM16A chloride channel activators or potentiators, primary screen, cell-based, HTS; Anoctamin-1 (Mus musculus), Q8BHY3; B-score at 10 µM; HEK293 TMEM16A/YFP-H148Q/I152L, iodide quench fluorescence; active compounds read low; 340,000 tested, 0.3% active;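 active = fluorescence-ratio B-score plate-corrected deviation score at least 3 library SD below zero, with starting fluorescence score within 5 deviations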;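 also: channel opened by trigger with iodide after compound preincubation; score built on the fluorescence ratio of max minus min over baseline; more negative score means more quench and so TMEM16A activation or potentiation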
CHT allo act – CHT positive allosteric modulators, primary screen, cell-based, membrane potential dye, choline EC20. High affinity choline transporter 1 (Homo sapiens), Q9GZV3. 310,000 tested, 0.49% active. B-score at 10 µM. CHT-expressing cells; active compounds read high; LV-AA mutant CHT in HEK293 cells;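 active = initial fluorescence not abnormally high and integrated response B-score, plate-corrected, over 3 SD above library mean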
Target sequence (Q9GZV3 whole entry, looked up): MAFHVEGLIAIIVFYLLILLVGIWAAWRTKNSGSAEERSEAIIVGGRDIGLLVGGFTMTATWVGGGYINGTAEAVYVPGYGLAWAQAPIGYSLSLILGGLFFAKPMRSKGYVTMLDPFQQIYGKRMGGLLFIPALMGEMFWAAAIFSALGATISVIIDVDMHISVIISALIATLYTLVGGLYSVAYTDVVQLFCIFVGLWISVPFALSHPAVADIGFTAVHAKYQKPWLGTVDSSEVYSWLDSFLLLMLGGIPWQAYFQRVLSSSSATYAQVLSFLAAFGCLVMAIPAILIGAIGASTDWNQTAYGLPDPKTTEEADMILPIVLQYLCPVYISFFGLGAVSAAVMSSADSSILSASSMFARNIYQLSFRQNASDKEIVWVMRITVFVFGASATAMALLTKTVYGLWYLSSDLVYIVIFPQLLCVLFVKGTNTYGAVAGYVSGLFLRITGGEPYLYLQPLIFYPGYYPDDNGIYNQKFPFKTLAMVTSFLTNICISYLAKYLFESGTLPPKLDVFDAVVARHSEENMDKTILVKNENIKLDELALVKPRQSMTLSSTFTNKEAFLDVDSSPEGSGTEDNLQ
ANO1 block – TMEM16A chloride channel inhibitors, primary screen, cell-based, HTS. Anoctamin-1 (Mus musculus), Q8BHY3. HEK293 TMEM16A/YFP iodide influx fluorescence, ionomycin. normalized B-score (activity score, 25-100; higher = stronger inhibition) at 10 µM. 310,000 tested, 1.2% active. AID 588511, 2011;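 active = ratio plate-corrected score three or more library SD toward inhibition, starting fluorescence score within five deviations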;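 also: score derived from kinetic fluorescence span divided by baseline fluorescence per well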
CHT block – inhibitors of human choline transporter CHT. CHT-expressing cells, membrane potential dye, choline response; active compounds read low. B-score at 10 µM. 310,000 tested, 0.86% active. AID 488975, 2010;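 active = B-score over 3 SD under the library average, and starting fluorescence ratio not unusually high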;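 also: choline stimulus applied at its EC90 after an EC20 pre-addition; B-score computed on integrated fluorescence ratio after choline addition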
IMP-1 inh – IMP-1 metallo-beta-lactamase inhibitors, primary screen, biochemical, epi-absorbance readout, Pseudomonas aeruginosa enzyme; purified IMP-1, nitrocefin hydrolysis, epi-absorbance fluorescence; inhibition, % at 5.6 µM; 290,000 tested, 0.45% active;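 active = inhibition above the mean plus 3 SD of all compounds in the same screening run, cut at about 4.5% in these data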;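 also: 0% = IMP-1 with DMSO and 100% = DMSO wells lacking enzyme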
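System – purified recombinant IMP-1 beta-lactamase · Input – IMP-1 dispensed at 0.2 nM · Timing – 15 min preincubation plus 25 min reaction at 25 °C · Signal – Epi-absorbance fluorescence, 480 nm excitation, 530 nm emission · Measure – percent IMP-1 inhibition derived from blank-referenced optical density · Controls – Enzyme-plus-DMSO low control, enzyme-free DMSO high control · Replication – singlicate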
VIM-2 inh – VIM-2 metallo-beta-lactamase inhibitors, primary screen, biochemical, epi-absorbance readout, Pseudomonas aeruginosa enzyme; purified VIM-2, nitrocefin hydrolysis, epi-absorbance fluorescence; inhibition, % at 5.6 µM; 290,000 tested, 0.89% active;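 active = inhibition above the mean of all tested compounds plus 3 SD, cutoff set per screening run, cut at about 7.5% in these data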;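 also: red hydrolysis product quenches plate fluorescence so inhibitors raise well fluorescence; 0% = enzyme with DMSO and 100% = DMSO without enzyme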
TMEM16A reconf – TMEM16A chloride channel inhibitors, confirmation, cell-based, re-confirmation; shares compounds with ANO1 block; HEK293 TMEM16A/YFP-H148Q, iodide quench fluorescence; ionomycin added to raise cell calcium; inhibition, % at 10 µM; 2,300 tested, 39% active; AID 652189, 2013;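 active = mean duplicate percent inhibition, scaled so buffer wells are 0 and the reference blocker 100, over three buffer SD above buffer mean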
HEK293 Ca mobil – calcium mobilization in TMEM16A/YFP HEK293 cells, confirmation, counter-screen for TMEM16A inhibitor project | AID 652231, 2013 | shares compounds with ANO1 block | calcium response (% of ionomycin), % at 10 µM | 2,300 tested, 2% active | Fluo4 calcium mobilization;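 active = duplicate-averaged calcium signal over 20% of the ionomycin maximum, relative to buffer baseline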;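 also: each well's signal is peak minus trough fluorescence divided by its pre-addition baseline; 0% = buffer wells and 100% = ionomycin wells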
YFP-HEK293 quench – iodide YFP quench changes in parental YFP-HEK293, counter-screen for TMEM16A inhibitor project, cell-based; ionomycin; shares compounds with ANO1 block; YFP ratio F(max-min)/F0 at 10 µM; 2,300 tested, under 10 active;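 active = yellow fluorescent protein signal ratio exceeding the buffer control mean by over 5 SD of those controls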;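 also: ratio is mean of duplicate wells from kinetic YFP trace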
ClC-1 rat inh – ClC-1 chloride channel inhibition, selectivity assay for TMEM16A inhibitor project, cell-based, voltage-dependent ClC-1 | AID 652236, 2013 | CHO ClC-1-YFP, iodide influx fluorescence quench; iodide control reads 0, buffer control 100 | 2,300 tested, under 10 active | shares compounds with ANO1 block | ratio percent, % at 10 µM;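 active = duplicate-mean ratio percent above the mean of iodide-only control wells, which defines zero, plus 5 of their SD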;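 also: higher percent means stronger block of ClC-1 iodide influx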
Active calls of the source: *. Hits are enriched below; roughly 3.4% of the tested compounds scored in any of these assays.

Results for CCOC(=O)c1sc(CS(=O)(=O)c2ccc(Cl)cc2)nc1C ?
ANO1 activ: inactive; CHT allo act: inactive; ANO1 block: inactive; CHT block: inactive; IMP-1 inh: -1; VIM-2 inh: 0

Results for O=C(c1ccc(F)cc1)C1CCN(C(=O)N2CCOCC2)CC1 ?
ANO1 activ: inactive; CHT allo act: inactive; ANO1 block: inactive; CHT block: inactive; IMP-1 inh: -2; VIM-2 inh: -2; TMEM16A reconf: inactive; HEK293 Ca mobil: inactive; YFP-HEK293 quench: -1.1; ClC-1 rat inh: -12

Results for CSc1ccccc1NC(=O)Nc1ccccc1 ?
ANO1 activ: inactive; CHT allo act: inactive; ANO1 block: 100*; CHT block: inactive; IMP-1 inh: -4; VIM-2 inh: -2; TMEM16A reconf: inactive; HEK293 Ca mobil: inactive; YFP-HEK293 quench: -0.98; ClC-1 rat inh: -4

Results for CCN(CC)S(=O)(=O)c1ccc2oc(SCC3CN=C(c4ccc(OC)cc4)S3)nc2c1 (configuration not stated) ?
ANO1 activ: inactive; CHT allo act: inactive; ANO1 block: 100*; CHT block: inactive; IMP-1 inh: -3; VIM-2 inh: -1; TMEM16A reconf: 16%*; HEK293 Ca mobil: inactive; YFP-HEK293 quench: -0.93; ClC-1 rat inh: -4

How did CC(=O)C1(O)C(C)CC2C3CC(F)C4(O)CC(O)CCC4(C)C3CCC21C (configuration not stated) do in these assays?
ANO1 activ: inactive

How did COc1ccc(OCCSc2nc(C)nc3ccccc23)cc1 do in these assays?
ANO1 activ: inactive; CHT allo act: inactive; ANO1 block: 25*; CHT block: inactive; IMP-1 inh: -2; VIM-2 inh: -1; TMEM16A reconf: 58%*; HEK293 Ca mobil: inactive; YFP-HEK293 quench: -1.1; ClC-1 rat inh: -13

Results for O=C(CSc1ccc(Cl)cc1)N1CCN(c2ncc(C(F)(F)F)cc2Cl)CC1 ?
ANO1 activ: inactive; CHT allo act: inactive; ANO1 block: 100*; CHT block: inactive; IMP-1 inh: -1; VIM-2 inh: -7; TMEM16A reconf: inactive; HEK293 Ca mobil: inactive; YFP-HEK293 quench: -0.93; ClC-1 rat inh: 2

What do the screens show for `COCC(=O)N(Cc1cc2cccc(C)c2[nH]c1=O)c1ccccc1`?
ANO1 activ: inactive; CHT allo act: inactive; ANO1 block: inactive; CHT block: inactive; IMP-1 inh: -3; VIM-2 inh: -2

Results for N#Cc1cc(Cl)c(N2CCOCC2)cc1C#N ?
ANO1 activ: inactive; CHT allo act: inactive; ANO1 block: inactive; CHT block: inactive; IMP-1 inh: -3; VIM-2 inh: -3

Results for CCN(C(=O)COC(=O)c1ccc(-n2c(C)ccc2C)cc1)c1c(N)n(Cc2ccccc2)c(=O)[nH]c1=O ?
ANO1 activ: inactive

Compound activity (PubChem BioAssay)
